Activity calls are given as the source filed them. The calls are words filed in the database; no cut-off is given here.
Tests used:
[1] = Ratio of inhibition of PDE4B over inhibition of PDE4D2
[2] = target: 3',5'-cyclic-AMP phosphodiesterase 4D (Homo sapiens) (UniProt Q08499); test: Inhibition of PDE4D2 using cAMP as substrate at 30 uM preincubated for 15 mins prior substrate addition measured after 1 hr by luminescence-based spectrophotometry
[3] = target: 3',5'-cyclic-AMP phosphodiesterase 4B (Homo sapiens) (UniProt Q07343); test: Inhibition of PDE4B expressed in Sf9 cells using cAMP as substrate at 30 uM preincubated for 15 mins prior substrate addition measured after 1 hr by luminescence-based spectrophotometry
Sequence of 3',5'-cyclic-AMP phosphodiesterase 4B (Homo sapiens) (Q07343 whole entry): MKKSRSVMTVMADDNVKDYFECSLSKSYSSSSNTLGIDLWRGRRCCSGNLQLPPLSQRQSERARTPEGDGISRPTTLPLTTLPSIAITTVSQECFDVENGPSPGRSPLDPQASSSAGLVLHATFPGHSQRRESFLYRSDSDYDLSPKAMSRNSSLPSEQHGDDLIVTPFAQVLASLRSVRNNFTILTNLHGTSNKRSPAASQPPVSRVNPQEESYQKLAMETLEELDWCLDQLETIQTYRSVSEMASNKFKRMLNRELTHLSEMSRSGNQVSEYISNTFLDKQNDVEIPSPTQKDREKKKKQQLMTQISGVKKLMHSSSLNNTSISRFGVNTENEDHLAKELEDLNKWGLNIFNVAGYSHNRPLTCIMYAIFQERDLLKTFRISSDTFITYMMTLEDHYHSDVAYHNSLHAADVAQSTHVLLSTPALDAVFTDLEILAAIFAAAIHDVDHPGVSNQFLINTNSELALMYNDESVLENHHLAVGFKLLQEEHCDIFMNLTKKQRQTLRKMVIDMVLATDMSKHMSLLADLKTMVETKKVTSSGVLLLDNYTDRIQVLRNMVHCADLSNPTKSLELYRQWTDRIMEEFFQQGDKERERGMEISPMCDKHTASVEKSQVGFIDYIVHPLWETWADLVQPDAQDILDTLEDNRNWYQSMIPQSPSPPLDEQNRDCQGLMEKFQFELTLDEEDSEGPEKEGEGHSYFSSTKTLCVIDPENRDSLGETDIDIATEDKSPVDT
Outline: (§1)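 10 ng PDE4B enzyme (isolated from Sf9 cells) was preincubated 15 min with compound or DMSO vehicle, then incubated 1 h with 5 µM cAMP using a PDElight HTS cAMP phosphodiesterase kit. The reaction was stopped, then developed with detection reagent for 10 min in the dark. Luminescence (RLU) was read, and % inhibition was calculated as (RLU vehicle − RLU inhibitor)/RLU vehicle × 100.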

[4] = target: 3',5'-cyclic-AMP phosphodiesterase 4B (Homo sapiens) (UniProt Q07343); test: Inhibition of PDE4B expressed in Sf9 cells using cAMP as substrate preincubated for 15 mins prior substrate addition measured after 1 hr by luminescence-based spectrophotometry; outline: as §1

Sequence of 3',5'-cyclic-AMP phosphodiesterase 4D (Homo sapiens) (Q08499 whole entry): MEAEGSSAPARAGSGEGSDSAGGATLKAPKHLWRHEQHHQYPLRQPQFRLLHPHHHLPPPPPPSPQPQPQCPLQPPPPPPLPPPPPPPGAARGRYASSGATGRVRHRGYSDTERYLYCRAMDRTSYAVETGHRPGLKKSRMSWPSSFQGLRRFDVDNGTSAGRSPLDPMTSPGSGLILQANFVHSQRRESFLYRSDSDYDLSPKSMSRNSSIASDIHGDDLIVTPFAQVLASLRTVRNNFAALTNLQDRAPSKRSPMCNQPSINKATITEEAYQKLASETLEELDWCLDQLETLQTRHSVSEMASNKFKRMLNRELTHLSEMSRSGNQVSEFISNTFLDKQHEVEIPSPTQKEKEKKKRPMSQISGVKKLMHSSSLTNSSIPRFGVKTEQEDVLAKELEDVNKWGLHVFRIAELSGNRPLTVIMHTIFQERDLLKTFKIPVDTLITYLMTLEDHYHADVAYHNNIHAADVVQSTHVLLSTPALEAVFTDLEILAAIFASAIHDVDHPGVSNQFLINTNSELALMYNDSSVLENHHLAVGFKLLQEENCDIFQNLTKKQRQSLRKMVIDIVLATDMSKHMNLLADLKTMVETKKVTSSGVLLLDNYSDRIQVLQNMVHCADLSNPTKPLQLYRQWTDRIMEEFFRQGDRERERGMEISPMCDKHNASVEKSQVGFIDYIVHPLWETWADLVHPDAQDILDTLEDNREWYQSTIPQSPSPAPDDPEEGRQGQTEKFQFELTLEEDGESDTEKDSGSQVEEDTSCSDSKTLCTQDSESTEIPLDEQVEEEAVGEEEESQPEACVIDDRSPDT

Compound	Ratio [1]	inhibition [2] [%]	inhibition [3] [%]	inhibition [4]
CCOC(=O)c1n[nH]c(-c2cccc(Cl)c2)c1C#Cc1ccccc1	2	20	70	–
Cc1c(C#Cc2ccccc2)cnn1C	–	–	–	Active
CCOC(=O)c1nn(C)c(-c2cccc(Cl)c2)c1C#CCCO	–	–	59.2	–
CCOC(=O)c1n[nH]c(-c2cccc(Cl)c2)c1C#CCO	–	–	68.1	–
CCOC(=O)c1nn(C)c(-c2cccc(Cl)c2)c1C#CC(C)(C)O	–	–	67.3	–
CCOC(=O)c1nn(C)c(-c2cccc(Cl)c2)c1C#CCO	–	–	69.1	–
CCOC(=O)c1nn(C)c(-c2cccc(Cl)c2)c1C#CCCCC#N	2	20	73.4	Dose-dependent effect
CCOC(=O)c1n[nH]c(-c2cccc(Cl)c2)c1C#CCCO	–	–	65.1	–
Cc1nn(C)c(C)c1C#Cc1ccccc1	–	–	–	Active
CCOC(=O)c1n[nH]c(-c2cccc(Cl)c2)c1C#CC1(O)CCCCC1	–	–	21.1	–
CCOC(=O)c1n[nH]c(-c2cccc(Cl)c2)c1C#CC(C)(C)O	2	20	70	–
CCOC(=O)c1n[nH]c(-c2cccc(Cl)c2)c1C#CCCCC#N	2	20	71.1	–
